Experimental findings from ChEMBL document CHEMBL4376899, “Structure-Based Stabilization of Non-native Protein-Protein Interactions of Coronavirus Nucleocapsid Proteins in Antiviral Drug Design” (J Med Chem, 2020) are described below.

Activity calls are given as the source filed them. No cut-off for these calls is given here.

A word on the EC50: it is the concentration at which the effect is half-maximal. As usually defined, the CC50 is the concentration giving 50% cytotoxicity. As usually defined, the Tm is the temperature at the midpoint of the melting transition.

Data set [1] relates to Middle East respiratory syndrome-related coronavirus. Kind of data set: Antiviral activity against MERS-CoV infected in African green monkey Vero E6 cells incubated for 48 hrs by neutral red uptake assay. In kind it is functional, organism-based. The note with it: Vero C1008, 48 h.
Data set [2] has the same test system. Description: Binding affinity to N-terminal domain of MERS-CoV nucleocapsid protein assessed as interaction with W43 pocket at 10 uM incubated for 1 hr by fluorescence spectral analysis. In outline: (§1)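 1 μM N protein was incubated with 10 μM compound or buffer at 4 °C for 1 h in 50 mM Tris-HCl (pH 8.3), 150 mM NaCl. Tryptophan fluorescence was excited at 280 nm and emission scanned over 300–400 nm.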

Data set [3] is described as follows: Cytotoxicity in African green monkey Vero E6 cells incubated for 48 hrs by neutral red uptake assay. Format: cell-based, Vero C1008. Particulars: chlorocebus sabaeus.
The subject of data set [4] is Vero C1008. Kind of data set: Antiviral activity against HCoV EMC/2012 infected in African green monkey Vero E6 cells assessed as reduction in viral titer at 100 uM incubated for 48 hrs by crystal violet staining based viral plaque assay. In kind it is functional. Particulars: Human betacoronavirus 2c EMC/2012.
Data set [5] has as its system Vero C1008. Description: Antiviral activity against HCoV EMC/2012 infected in African green monkey Vero E6 cells assessed as reduction in viral replication at 100 uM incubated for 48 hrs by RT-qPCR analysis. In kind it is functional. The note with it: Human betacoronavirus 2c EMC/2012. On the technique in general: In qPCR the cycle at which signal appears reflects the starting amount.

The test system of data set [6] is Middle East respiratory syndrome-related coronavirus. Kind of data set: Binding affinity to N-terminal domain of MERS-CoV nucleocapsid protein assessed as maximum dimension at 440 uM by SAXS analysis (reference value: 207 angstrom).
Data set [7] in a line: Antiviral activity against HCoV EMC/2012 infected in African green monkey Vero E6 cells assessed as reduction in viral replication at 50 uM incubated for 48 hrs by RT-qPCR analysis. In kind it is functional, Human betacoronavirus 2c EMC/2012, Vero C1008. On the set-up: scale not given: the % may be the effect or the level left.
Data set [8] concerns Middle East respiratory syndrome-related coronavirus. Kind of data set: Binding affinity to N-terminal domain of MERS-CoV nucleocapsid protein assessed as induction of blue shift in fluorescence spectrum at 10 uM incubated for 1 hr by fluorescence spectral analysis. A digest of the protocol: as §1
The test system is the same in data set [9]. Kind of data set: Binding affinity to N-terminal domain of MERS-CoV nucleocapsid protein assessed as radius of gyration at 440 uM by SAXS analysis (reference value: 58 angstrom).
Data set [10] concerns Vero C1008. Description: Inhibition of nucleocapsid protein expression in HCoV EMC/2012 infected in African green monkey Vero E6 cells at 100 uM by immunofluorescence microscopy. Format: functional. The note with it: Human betacoronavirus 2c EMC/2012.
The test system of data set [11] is Vero C1008. Description: Induction of intracellular nucleocapsid protein aggregation in HCoV EMC/2012 infected in African green monkey Vero E6 cells at 50 uM by immunofluorescence microscopy. Particulars: Human betacoronavirus 2c EMC/2012. In kind it is cell-based.
Data set [12] deals with Vero C1008. Kind of data set: Antiviral activity against HCoV EMC/2012 infected in African green monkey Vero E6 cells assessed as reduction in viral titer at 50 uM incubated for 48 hrs by crystal violet staining based viral plaque assay. Particulars: Human betacoronavirus 2c EMC/2012. In kind it is functional.
Data set [13] can be described thus: Therapeutic index, ratio of CC50 for cytotoxicity in African green monkey VeroE6 cells incubated for 48 hrs by neutral red uptake assay to EC50 for antiviral activity against MERS-CoV infected in African green monkey Vero E6 cells incubated for 48 hrs by neutral red uptake assay. In kind it is toxicity, cell-based, Vero C1008. Particulars: read-out: Ratio CC50/EC50.

Data set [14] has as its system Middle East respiratory syndrome-related coronavirus. Description: Binding affinity to N-terminal domain of MERS-CoV nucleocapsid protein assessed as denaturation melting temperature at 10 uM incubated for 1 hr by fluorescent thermal stability assay (reference value: 42 degC).

In [1], `O=C(OCc1ccccc1)N1c2ccccc2CC1CO` (stereo not given) showed an EC50 greater than 100 µM. The result in data set [2] was Active. In data set [3], this compound displayed a CC50 at 48 h of 460 µM.

For the compound `CN(C)Cc1c[nH]c2ccc(OCc3ccccc3)cc12`, the outcome (with Vero C1008 [4]; with Vero C1008 [5]; in data set [2]; in data set [8]; in the data set with Vero C1008 [11]; with Vero C1008 [12]) was Active. Moreover, the Activity worked out at 230 Angstrom in data set [6], 40% in data set [7] and 65 Angstrom in data set [9]. The same compound gave an EC50 in [1] of 32.1 µM. In addition, the inhibition entry in the data set on Vero C1008 [10] is “Active”. This compound also displayed a CC50 at 48 h in data set [3] of 805 µM. Moreover, in data set [13], the selectivity ratio at 48 h turned out to be 25.1. Further, the melting temperature (Tm) in [14] came out at 45 °C.

Consider `CCc1cccc2c3c([nH]c12)C(CC)(CC(=O)O)OCC3` (stereo not given) [ETODOLAC], for which the EC50 in data set [1] is greater than 100 µM. In data set [2], the outcome was Active. In [3], this compound came in with a CC50 at 48 h of 570 µM.
